Assay outcomes deposited in PubChem BioAssay by several laboratories.
PHOSPHO1 block: blocks human PHOSPHO1 phosphatase activity | Q8TCT1 | recombinant PHOSPHO1, absorbance phosphatase assay | inhibition, % at 13.3 µM | actives 1.1% (n = 290,000) | AID 1565; in the data active means inhibition above about 60%
Target sequence (Q8TCT1 whole entry, looked up): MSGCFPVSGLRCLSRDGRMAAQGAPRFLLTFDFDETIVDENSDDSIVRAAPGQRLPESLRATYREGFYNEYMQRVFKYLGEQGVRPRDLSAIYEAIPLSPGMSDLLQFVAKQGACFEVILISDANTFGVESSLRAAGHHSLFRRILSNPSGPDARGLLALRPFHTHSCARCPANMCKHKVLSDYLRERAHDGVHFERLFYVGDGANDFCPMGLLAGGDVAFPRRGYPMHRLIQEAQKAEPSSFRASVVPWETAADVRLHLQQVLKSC
KCNQ1 block: human KCNQ1 channel inhibition; P51787; actives 1.3% (n = 310,000); B-score at 10 µM; CHO-K1 KCNQ1, FluxOR thallium flux fluorescence; hits give high values;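 active means compounds whose thallium flux B-score, printed positive for inhibition, exceeds three library SD while starting fluorescence stays within three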;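 further: channel opened by potassium depolarization with thallium stimulus after 20 min compound exposure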
KCNK9 block: inhibitors of human KCNK9 two-pore domain potassium channel; Q9NPC2; HEK293 KCNK9, FluxOR thallium flux fluorescence; hits give low values; B-score at 10 µM; actives 1.2% (n = 310,000);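 active means ratio B-score over 3 SD below the library mean, with starting fluorescence within 5 SD of its mean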;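 further: negative B-score means less thallium flux so channel inhibition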
Target sequence (Q9NPC2 whole entry, looked up, the tested form may be a part): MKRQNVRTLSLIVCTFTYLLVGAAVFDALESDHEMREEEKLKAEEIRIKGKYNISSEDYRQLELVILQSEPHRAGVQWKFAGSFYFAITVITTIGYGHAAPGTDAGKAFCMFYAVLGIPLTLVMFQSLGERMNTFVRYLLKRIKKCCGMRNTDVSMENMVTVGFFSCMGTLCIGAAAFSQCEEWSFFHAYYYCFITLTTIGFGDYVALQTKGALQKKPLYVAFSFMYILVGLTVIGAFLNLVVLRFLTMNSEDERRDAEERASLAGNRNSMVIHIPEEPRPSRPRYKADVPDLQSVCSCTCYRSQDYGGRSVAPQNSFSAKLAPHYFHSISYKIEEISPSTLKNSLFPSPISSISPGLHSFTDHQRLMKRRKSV
KCNK3 inh: human KCNK3 channel inhibition, primary screen. O14649. CHO-KCNK3 thallium flux, FluxOR fluorescence; hits give low values. B-score at 10 µM. actives 0.84% (n = 340,000);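 active means B-score under library mean minus 4 SD, starting fluorescence ratio at most library mean plus 5 SD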;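 further: more negative B-score means stronger inhibition of thallium flux through KCNK3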
KCNQ1 act: potentiators or activators of human KCNQ1 potassium channel. P51787. CHO-K1 KCNQ1, thallium flux FluxOR fluorescence; hits give high values. B-score at 10 µM. actives 0.35% (n = 310,000). AID 2648;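 active means fluorescence ratio B-score, a plate-corrected score, at least three library SD, with initial intensity B-score within 5 SD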
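Assay system: CHO-K1 cells stably expressing KCNQ1. Medium: assay buffer for compound exposure, DMSO matched across wells. Timing: 37 °C overnight plating, 90-min dark dye load, 20-min compound pretreatment. Signal: kinetic FluxOR fluorescence, 10 s baseline plus 110 s post-stimulus.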
hERG protect: compounds protecting human hERG from proarrhythmic drug block. actives 0.51% (n = 310,000). AID 1511. activation (rescue from dofetilide block), less the hit threshold, % at 10 µM. Q12809. CHO-hERG, FluxOR thallium flux, dofetilide IC70 present;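 active means activation above the mean of controls blocked by dofetilide plus 5 SD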;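 further: thallium influx through hERG after potassium depolarization seen as dye fluorescence rise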
A number is an active result; i = inactive; nt = no result shown. Compounds with a hit are over-represented: about 4% of the library has one in this group of screens.

SMILES | PHOSPHO1 block | KCNQ1 block | KCNK9 block | KCNK3 inh | KCNQ1 act | hERG protect
O=Cc1cn(CC(=O)Nc2ccc(F)cc2)c2ccccc12 | i | i | i | i | i | i
COc1cc(/C=N/Nc2ccccc2C(F)(F)F)ccc1O | i | i | -6.9 | i | i | i
Cc1ccc(S(=O)(=O)N2CCOCC2)cc1N/N=C(\C#N)c1nc2ccccc2[nH]1 | i | 6 | i | i | i | i
O=C(Cc1n[nH]c(=O)[nH]c1=O)N/N=C/c1ccccc1O | i | i | i | i | i | i
Cc1ccc(N2CC(C(=O)Nc3ncc([N+](=O)[O-])s3)CC2=O)cc1 (stereo unspecified) | i | 6 | i | i | i | i
C=CCNC(=S)NNC(=O)c1ccc(OCC(C)C)cc1 | 60 | i | i | i | i | i
CCN1C(=O)C(CC(=O)Nc2ccc(F)cc2)N(CCCN2CCN(c3ccc(F)cc3)CC2)C1=S (stereo unspecified) | i | 13 | i | i | i | i
Cc1onc(-c2ccccc2)c1C(=O)Nc1sccc1C#N | i | i | i | i | i | i
O=C(N/N=C/C(Br)=C/c1ccccc1)c1ccccc1[N+](=O)[O-] | i | i | -6.9 | i | i | i
O=S(=O)(c1ccc(SCc2ccc(Br)cc2)nc1)N1CCCCC1 | nt | nt | nt | -10 | nt | nt
CC(C)CN1CCN(C(=O)CCc2nnc(Cc3c[nH]c4ccccc34)o2)[C@@H](C)C1=O | 66 | i | i | i | i | i
COc1ccc(OC)c(N2CC(O)=C(c3nc4ccccc4s3)C2=N)c1 | i | i | -6.6 | i | i | i
CCN(C(=O)COC(=O)c1ccccc1Cc1ccccc1)C1CCS(=O)(=O)C1 (stereo unspecified) | nt | i | i | i | i | i
COc1ccc(CCNC(=O)C(=O)NCCOc2ccccc2)cc1OC | i | i | i | i | i | i
CCOC(=O)c1sc(NN=C(C(=O)OC)C(=O)OC)c(C(=O)OCC)c1C | i | i | i | i | 8 | 9.0
CCc1nnc(NC(=O)CSc2nnc(COc3ccccc3C)o2)s1 | 97.1 | i | i | i | i | i
Cc1ccc(S(=O)(=O)N2CCCC2C(=O)NCc2ccc3c(c2)OCO3)cc1 (stereo unspecified) | i | i | i | i | i | 9.9
Cc1ccc(C)c2[nH]c(=O)c(CN(Cc3ccc4c(c3)OCO4)Cc3nnnn3Cc3ccco3)cc12 | i | i | -7.1 | -9.4 | i | i
CN(Cc1ccccc1N1CCCC1)C(=O)c1cc2cc(Cl)ccc2o1 | nt | nt | nt | -9.49 | nt | nt
COc1ccc(-c2csc(NC(=O)c3ccccc3F)n2)cc1 | i | i | i | i | i | i
CNC(=S)/N=C/NOCc1ccc(Cl)cc1Cl | i | 8 | i | i | i | i
COc1ccc(-c2cc3nc(C)cc(N4CC(C)CC(C)C4)n3n2)cc1 (stereo unspecified) | i | 6 | i | i | i | i
COCCn1c(-c2ccco2)csc1=Nc1cccnc1 | 97.9 | i | i | i | i | i
CC(=C/c1ccccc1)/C=C1/SC(N2CCOCC2)=NC1=O | i | 6 | i | i | i | i
Cc1c(Cl)cccc1NC(=O)CNC(=O)C1CC(=O)N(CCc2ccccc2)C1 (stereo unspecified) | nt | nt | nt | i | nt | nt
SMILES | PHOSPHO1 block | KCNQ1 block | KCNK9 block | KCNK3 inh | KCNQ1 act | hERG protect
O=C(/C=C/NNC(=O)c1ccccc1)c1ccc(Br)cc1 | i | i | i | i | i | i
C/C(=N\NC(=O)Cc1ccccc1Cl)c1cccnc1 | i | i | i | i | i | i
O=Nc1c(O)n(Cc2ccccc2)c2ccccc12 | i | i | i | i | i | i
Cc1csc(NC(=O)CSc2ncnc3ccccc23)n1 | 62.8 | i | i | i | i | i
O=C(CN(Cc1ccccc1Cl)C(=O)CN1C(=O)CSc2ccccc21)NC1CC1 | i | i | i | i | i | i
C=CCNC(=S)Nc1ccc(Cl)cc1 | i | i | i | i | i | i
CC(Oc1cccc(Cl)c1)C(=O)Nc1cc(S(=O)(=O)N2CCOCC2)ccc1N1CCCC1 (stereo unspecified) | nt | i | i | i | i | i
N#C/C(=C\c1ccc(OCc2ccccc2)cc1)C(=O)Nc1ccc(C(=O)O)cc1 | i | i | i | nt | i | i
N#Cc1c(NC(=O)CSc2ccccn2)oc(-c2ccccc2)c1-c1ccccc1 | i | 7 | i | i | i | i
O=C1C2CC=CCC2C(=O)N1CNc1ccccc1 (stereo unspecified) | i | i | i | i | i | i
CCN(CC)c1ccc(NC(=O)c2ccccc2F)cc1S(=O)(=O)Nc1ccccc1OC | 64 | i | i | i | i | i
COc1cc(S(=O)(=O)Nc2ccccc2)ccc1N=Cc1c(C)[nH]n(-c2ccc(C)cc2)c1=O | i | i | -9.6 | nt | i | i
Cc1ccc(/C=C(\C#N)C(=O)NC(C)C)o1 | i | i | i | i | i | i
O=C(CNC(=O)c1ccc(Cl)cc1Cl)OCc1ccccc1 | nt | i | i | i | i | i
S=c1[nH]nc(Cc2c[nH]c3ccccc23)o1 | 61.0 | i | i | i | i | i
Oc1c(N=NC(=S)Nc2ccccc2F)c2ccccc2n1Cc1ccc(Cl)cc1 | i | i | i | i | 8 | 25.0
CC(C)N1C2OC(C3OC4C(O3)N(C(C)C)S(=O)(=O)N4C(C)C)OC2N(C(C)C)S1(=O)=O (stereo unspecified) | i | i | i | i | i | i
CCCc1cc(=O)oc2cc(OCc3ccc(C(=O)O)o3)ccc12 | i | i | i | i | i | i
Cc1c(-c2ccccc2)sc2nc[nH]c(=S)c12 | i | i | i | i | 91 | 30
CCCn1c(O)c(N=NC(=O)c2ccco2)c2ccccc21 | i | i | i | i | i | 59.7
COc1ccc(N2CCN(c3oc(-c4ccccc4OC)nc3C#N)CC2)cc1 | i | i | i | i | i | i
Cc1cc(NC(=O)COC(=O)c2nccnc2N)n(-c2ccccc2)n1 | nt | i | i | i | i | i
CCCCC1(Cc2ccc([N+](=O)[O-])cc2)C(=O)N(c2ccccc2)N(c2ccccc2)C1=O | i | 8 | i | i | i | i
CCN=C1Sc2nc3ccc(OCC)cc3cc2CN1CCOC | 72 | i | i | i | i | i
Cc1ccc(-c2cc(C(=O)N/N=C/C(Br)=C/c3ccccc3)n[nH]2)o1 | i | i | -7 | i | i | i
